Measurements taken from ChEMBL document CHEMBL1275429, “Pharmacodynamic characterization of ceftobiprole in experimental pneumonia caused by phenotypically diverse Staphylococcus aureus strains” (Antimicrob Agents Chemother, 2008).
Values after ≈ are worked out from the molar mass of the structure shown.

Legend:
Staphylococcus aureus [1] = test: Antimicrobial activity against methicillin-susceptible Staphylococcus aureus ATCC 29213 by broth microdilution method; type: functional
Outline: (§1)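 Broth microdilution run in triplicate following CLSI guidelines. Isolates were stored at –80°C in double-strength skim milk and subcultured twice on Trypticase soy agar with 5% sheep blood before testing.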

[2] = fT>MIC required for stasis inhibition of methicillin-susceptible Staphylococcus aureus 25923 infection in neutropenic BALB/cAnNCr mouse; type: functional
Staphylococcus aureus [3] = test: Antimicrobial activity against hospital acquired methicillin-resistant Staphylococcus aureus 152 infected in BALB/cAnNCr mouse assessed as decrease in bacterial density in lungs at 1 to 25 mg/kg, sc administered as 1 to 5 times/day after 24 hrs […] relative to control; type: functional; conditions: route subcutaneous
Outline: (§2)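 Female BALB/cAnNCr mice (7–9 weeks) were made neutropenic with cyclophosphamide i.p. at 250 mg/kg on day −4 and 100 mg/kg on day −1. Under isoflurane, mice received an oral inoculum in 3% mucin/saline, with nostrils blocked until aspiration. Drug (1–25 mg/kg s.c., once to five times daily, water vehicle) or sham started 6 h post-inoculation. Lungs were harvested at 24 h, homogenized and plated on blood and Columbia agar at 35°C. Mean log10 CFU/ml was compared with the 0-h untreated baseline; 5 mice per group.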

Staphylococcus aureus [4] = test: Antimicrobial activity against hospital acquired methicillin-resistant Staphylococcus aureus 152 by broth microdilution method; type: functional; outline: as §1
[5] = Elimination clearance in neutropenic BALB/cAnNCr mouse infected with Staphylococcus aureus at 25 mg/kg, sc administered as single dose after 6 hrs of infection; type: ADME, organism-based; set-up: dose 25 mg/kg, route subcutaneous; conditions: in vivo
Outline: (§3)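 Neutropenic female mice (cyclophosphamide i.p. 250 mg/kg day −4, 100 mg/kg day −1) with HA-MRSA 56 pneumonia (oral inoculum, 10^7 CFU/ml in 3% mucin). Single s.c. dose in sterile water. Plasma by intracardiac puncture at 0.25–4 h, six mice per time point, stabilized with citric acid. Assayed by validated HPLC (LOQ 0.01 µg/ml). Parameters from one-compartment analysis.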

[6] = fT>MIC required for 80% inhibition of hospital acquired methicillin-resistant Staphylococcus aureus 56 infection in neutropenic BALB/cAnNCr mouse; type: functional
Outline: (§4)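 Same neutropenic murine pneumonia model, with 24-h lung log10 CFU change (5 mice per group; 1–25 mg/kg s.c., 1–5 times daily). […] ED50, ED80 and stasis exposures were taken from a sigmoid Emax fit for each isolate.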

[7] = fT>MIC required for 80% inhibition of community acquired methicillin-resistant Staphylococcus aureus 147 infection in neutropenic BALB/cAnNCr mouse; type: functional; outline: as §4
[8] = fT>MIC required for 50% inhibition of methicillin-susceptible Staphylococcus aureus 25923 infection in neutropenic BALB/cAnNCr mouse; type: functional
[9] = Cmax in neutropenic BALB/cAnNCr mouse infected with Staphylococcus aureus at 2.5 mg/kg, sc administered as single dose after 6 hrs of infection; type: ADME, organism-based; set-up: dose 2.5 mg/kg, route subcutaneous; conditions: in vivo
Outline: (§5)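 Female BALB/cAnNCr mice (7-9 weeks, 15-22 g) made neutropenic with cyclophosphamide, 250 mg/kg i.p. on day -4 and 100 mg/kg i.p. on day -1. Infected by oral aspiration of HA-MRSA 56 (10^7 CFU/ml in 3% mucin/saline). Single s.c. dose in sterile water given 6 h post-challenge. Plasma (EDTA, citric acid-stabilized) taken at 0.25-4 h, six mice per time point. Assayed by validated HPLC (LOQ 0.01 µg/ml); one-compartment analysis.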

[10] = fT>MIC required for 50% inhibition of hospital acquired methicillin-resistant Staphylococcus aureus 56 infection in neutropenic BALB/cAnNCr mouse; type: functional; outline: as §4
Staphylococcus aureus [11] = test: Antimicrobial activity against community acquired methicillin-resistant Staphylococcus aureus 144 by broth microdilution method; type: functional; outline: as §1
[12] = fCmax/MIC required for 80% inhibition of Staphylococcus aureus infection in neutropenic BALB/cAnNCr mouse; type: functional
Mus musculus [13] = test: Volume of distribution in neutropenic BALB/cAnNCr mouse infected with Staphylococcus aureus at 2.5 mg/kg, sc administered as single dose after 6 hrs of infection; type: ADME, organism-based; set-up: dose 2.5 mg/kg, route subcutaneous; conditions: in vivo; outline: as §5
Mus musculus [14] = test: Volume of distribution in neutropenic BALB/cAnNCr mouse infected with Staphylococcus aureus at 10 mg/kg, sc administered as single dose after 6 hrs of infection; type: ADME, organism-based; set-up: dose 10 mg/kg, route subcutaneous; conditions: in vivo; outline: as §3
Staphylococcus aureus [15] = test: Antimicrobial activity against methicillin-susceptible Staphylococcus aureus 25923 infected in BALB/cAnNCr mouse assessed as decrease in bacterial density in lungs at 1 to 25 mg/kg, sc administered as 1 to 5 times/day after 24 hrs […] relative to control; type: functional; conditions: dose mg/kg 1-5; route subcutaneous
Outline: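 Neutropenic mice given oral S. aureus inoculum (10^7 CFU/ml in 3% mucin). s.c. dosing of 1–25 mg/kg, once to five times daily, began 6 h post-infection and ran 24 h, five mice per group, with sham-treated controls. Lung homogenates were plated on blood and Columbia agar at 35°C up to 48 h. Log10 CFU/ml at 24 h was compared with untreated controls.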

[16] = fAUC/MIC in neutropenic BALB/cAnNCr mouse plasma infected with Staphylococcus aureus at 1 to 25 mg/kg, sc administered 1 to 5 times/day after 24 hrs by HPLC; type: functional; conditions: route subcutaneous
Outline: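 Exposure indices used free plasma drug, correcting with 19% mouse protein binding supplied by the sponsor. The regimens were s.c. 1–25 mg/kg given 1–5 times daily for 24 h to neutropenic mice with S. aureus pneumonia. MICs were determined in triplicate by CLSI broth microdilution. PK came from the single-dose HPLC study.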

[17] = fT>MIC required for 50% inhibition of Staphylococcus aureus infection in neutropenic BALB/cAnNCr mouse; type: functional
[18] = fT>MIC required for 80% inhibition of Staphylococcus aureus infection in neutropenic BALB/cAnNCr mouse; type: functional
[19] = Elimination clearance in neutropenic BALB/cAnNCr mouse infected with Staphylococcus aureus at 1 mg/kg, sc administered as single dose after 6 hrs of infection; type: ADME, organism-based; set-up: dose 1 mg/kg, route subcutaneous; conditions: in vivo; outline: as §3
Staphylococcus aureus [20] = test: Antimicrobial activity against community acquired methicillin-resistant Staphylococcus aureus 144 infected in BALB/cAnNCr mouse assessed as decrease in bacterial density in lungs at 1 to 25 mg/kg, sc administered as 1 to 5 times/day after 24 hrs […] relative to control; type: functional; conditions: route subcutaneous; outline: as §2
[21] = Elimination half life in neutropenic BALB/cAnNCr mouse infected with Staphylococcus aureus at 10 mg/kg, sc administered as single dose after 6 hrs of infection; type: ADME, organism-based; set-up: dose 10 mg/kg, route subcutaneous; conditions: in vivo; outline: as §3
Staphylococcus aureus [22] = test: Antimicrobial activity against methicillin-susceptible Staphylococcus aureus ATCC 25923 by broth microdilution method; type: functional; outline: as §1
Staphylococcus aureus [23] = test: Antimicrobial activity against community acquired methicillin-resistant Staphylococcus aureus 146 infected in BALB/cAnNCr mouse assessed as decrease in bacterial density in lungs at 1 to 25 mg/kg, sc administered as 1 to 5 times/day after 24 hrs […] relative to control; type: functional; conditions: route subcutaneous; outline: as §2
[24] = fT>MIC required for 50% inhibition of hospital acquired Staphylococcus aureus 152 infection in neutropenic BALB/cAnNCr mouse; type: functional
Staphylococcus aureus [25] = test: Antimicrobial activity against hospital acquired methicillin-resistant Staphylococcus aureus 56 by broth microdilution method; type: functional; outline: as §1

Nc1nc(/C(=N/O)C(=O)N[C@@H]2C(=O)N3C(C(=O)O)=C(/C=C4\CCN([C@@H]5CCNC5)C4=O)CS[C@H]23)ns1 [CEFTOBIPROLE]
MIC (Staphylococcus aureus [1]): 0.25 µg/mL (≈ 0.468 µM) | fT>MIC [2]: 7.6% | log10cfu (Staphylococcus aureus [3]): 3.8 | MIC (Staphylococcus aureus [4]): 0.5 µg/mL (≈ 0.935 µM) | CL/F [5]: 11.8 mL/min/kg | fT>MIC [6]: 15.5% | fT>MIC [7]: 21.6% | fT>MIC [8]: 8.1% | Cmax [9]: 2910 ng/mL | fT>MIC [10]: 13.7% | MIC (Staphylococcus aureus [11]): 1 µg/mL (≈ 1.87 µM) | fCmax/MIC [12]: 2 | Vd (Mus musculus [13]): 0.63 L/kg | Vd (Mus musculus [14]): 0.38 L/kg | log10cfu (Staphylococcus aureus [15]): 4.2 | fAUC/MIC [16]: 2 | fT>MIC [17]: 12% | fT>MIC [18]: 17% | CL/F [19]: 9 mL/min/kg | log10cfu (Staphylococcus aureus [20]): 2.9 | half-life [21]: 25.2 min | MIC (Staphylococcus aureus [22]): 0.25 µg/mL (≈ 0.468 µM) | log10cfu (Staphylococcus aureus [23]): 3.6 | fT>MIC [24]: 14% | MIC (Staphylococcus aureus [25]): 1 µg/mL (≈ 1.87 µM)
